A selection: hits, their analogues and other compounds. The true share with any hit is near 1.3%.
SIRT5 block: SIRT5 desuccinylase inhibitors, primary screen, biochemical, fluorescence imaging, single point, set 5 | NAD-dependent protein deacylase sirtuin-5, mitochondrial (Homo sapiens), Q9NXA8 | Purified SirT5, succinyl-peptide AMC, trypsin-coupled fluorescence | inhibition, % at 15 µM | 1.1% of 330,000 active; in the data active = inhibition above about 15%
ERp5 inh: inhibitors of ERp5-driven insulin aggregation, primary screen, biochemical, turbidity, absorbance 650 nm, single point; Protein disulfide-isomerase A6 (Homo sapiens), Q15084; inhibition, % at 9.99 µM; AID 651711, 2012; 90 min; 0.05% of 350,000 active;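 active = mean replicate inhibition above about 25%, with every replicate also reaching it, limit read from the data, passing the limit was not always enough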
FN deposit inh: inhibitors of fibronectin matrix deposition, primary screen, AH1F cells, Alexa488-fibronectin fluorescence, plate reader | inhibition, % at 12.6 µM | AH1F fibroblasts, overnight | AID 743247, 2014 | 0.086% of 350,000 active;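 active = mean inhibition across replicates of 30% or more, regardless of how many single replicates reach that level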
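Assay system: AH1F fibroblasts / Quantity: 10000 cells per well / Medium: DMEM plus 2% serum, read in PBS / Reagent: labelled fibronectin 24 nM / Dosing: single dose, pinned / Times: 1 h cell attachment, overnight exposure to compound and label / Signal: fluorescence, ex 485 nm, em 525 nm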
MLL AF4-AF9 inh: inhibitors of AF4 peptide binding to AF9, primary screen, biochemical, AlphaScreen, biotin-AF4 peptide, FLAG-AF9, single point. Protein AF-9 (Homo sapiens), P42568. inhibition, % at 10 µM. 0.47% of 350,000 active. AID 651704, 2012;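 active = every replicate reaching a set inhibition limit, whatever the replicate mean, cut at about 25% in these data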
PDI turbidity: inhibitors of human PDI, primary screen, biochemical, turbidity, single point, plate reader | inhibition, % at 10 µM | Protein disulfide-isomerase (Homo sapiens), P07237 | 0.052% of 350,000 active | PDI insulin aggregation turbidity, A650, 90 min;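 active = mean inhibition across replicates of 30% or more, whatever share of single replicates reach that level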
Target sequence (P07237 whole entry, looked up): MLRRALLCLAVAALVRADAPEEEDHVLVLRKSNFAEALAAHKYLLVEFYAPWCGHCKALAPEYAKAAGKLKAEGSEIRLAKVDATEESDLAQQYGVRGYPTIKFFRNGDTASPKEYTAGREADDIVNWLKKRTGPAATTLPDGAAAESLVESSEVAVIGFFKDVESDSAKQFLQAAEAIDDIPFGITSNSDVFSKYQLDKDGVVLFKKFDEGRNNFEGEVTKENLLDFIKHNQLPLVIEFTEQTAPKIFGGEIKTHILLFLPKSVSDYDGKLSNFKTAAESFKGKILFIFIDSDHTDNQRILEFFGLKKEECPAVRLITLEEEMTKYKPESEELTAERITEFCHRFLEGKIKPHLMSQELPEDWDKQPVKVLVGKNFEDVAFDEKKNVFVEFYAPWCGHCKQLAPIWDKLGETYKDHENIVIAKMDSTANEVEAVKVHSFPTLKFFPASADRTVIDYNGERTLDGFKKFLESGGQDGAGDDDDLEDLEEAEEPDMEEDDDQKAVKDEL
A number is an active result; 0 = inactive; - = no result shown; ! = repeats disagree.

SMILES	SIRT5 block	ERp5 inh	FN deposit inh	MLL AF4-AF9 inh	PDI turbidity
Cc1cccc(N=Nc2ccc(N(C)C)cc2)c1	0	0	0	26.6	0
CN(C)c1cccc(CN2CCN(c3ccccc3)CC2)c1	15.4	0	-	0	-
c1ccc(CN2CCN(Cc3ccc4ccccc4c3)CC2)cc1	0	0	0	0	0
CS(=O)(=O)c1ccc(C2=C(CNC(=O)c3ccc([N+](=O)[O-])cc3)[C@H]3CC[C@@H](C2)N3Cc2ccccc2)cc1	0	0	0	0	0
C=C1C(C)C2C(Cc3ccccc3)NC(=O)C23C(OC(C)=O)C=CC(C)(O)CC(C)CC=CC3C1O (stereo not drawn)	0	0	45.0	0	0
O=[N+]([O-])c1ccc(Cl)c([N+](=O)[O-])c1	0	0	-	0	0
CCN(CC)CCCOC(=O)C(OC)(c1ccccc1)c1ccccc1	0	0	-	0	0
CN(C)Cc1c[nH]c2cc([N+](=O)[O-])ccc12	16.5	0	0	0	0
O=c1[nH]c2ccccc2n1C1CCN(C(CCc2ccccc2)c2nnnn2Cc2ccccc2)CC1 (stereo not drawn)	0	0	40.7	0	-
COC(=O)[C@@H]1[C@@H](CO)[C@@H]2Cn3c(cccc3=O)[C@H]1N2Cc1nccs1	0	0	-	0	-
CCOP(=O)(OCC)C(NC(=O)c1cccc([N+](=O)[O-])c1)C(Cl)(Cl)Cl (stereo not drawn)	0	0	0	0	0
CCCCn1nnnc1C(c1ccnc2ccccc12)N1CCC2(CC1)C(=O)NCN2c1ccccc1 (stereo not drawn)	0	0	0	0	-
C=C1[C@@H](C)[C@H]2[C@H](Cc3ccccc3)NC(=O)[C@]23OC(=O)/C=C/[C@H](O)CCC[C@@H](C)C/C=C/[C@H]3[C@@H]1O	0	0	35.1!	0	0
COc1ccc(F)cc1C(=O)C1CCCN(Cc2cnc(C)s2)C1 (stereo not drawn)	0	0	0	0	0
Cc1ccc(-c2cc(-c3ccccc3)cc(-c3ccccc3)[n+]2-c2ccc(C(=O)O)cc2)cc1	0	0	0	0	0
Cc1ccc(N2Cc3ccccc3C2=N)cc1[N+](=O)[O-]	25.5	0	0	0	0
c1ccc2c(c1)Sc1ccccc1N2CC1CN2CCC1CC2 (stereo not drawn)	0	0	0	27.2	0
CC1=CC2OC3CC4OC(=O)C=CC=CC(C(C)O)OCC(O)C5(C)OC5C(=O)OCC2(CC1O)C4(C)C31CO1 (stereo not drawn)	-	0	0	0	0
CSc1ccc(CNC2CN3CCC2CC3)cc1 (stereo not drawn)	28.8	0	-	0	0
c1ccc2sc(NC3=NCCN3)nc2c1	0	0	0	0	0
CC1CN1c1cc2c(c3c1ccn3C)C1CCC2C1 (stereo not drawn)	0	0	0	39.6	-
CSCCC(c1nnnn1Cc1ccccc1)N1CCC(n2c(=O)[nH]c3ccccc32)CC1 (stereo not drawn)	0	0	0	0	-
CCCC[C@@H](C)C[C@@H](C)C(=O)N(C)[C@@H](CC(C)C)C(=O)N[C@H](C(=O)N(C)[C@H](C(=O)N1C[C@@H](O)C[C@H]1C(=O)N1C(=O)C=C[C@@H]1C)C(C)C)C(C)OC(C)=O (stereo partly drawn)	-	-	-	-	37.2
OCCNCCc1c[nH]c2ccc(OCc3ccccc3)cc12	19.9	0	0	0	0
COc1ccc(F)cc1C(=O)C1CCCN(Cc2ccc(O)cc2)C1 (stereo not drawn)	17.4	0	0	0	0
SMILES	SIRT5 block	ERp5 inh	FN deposit inh	MLL AF4-AF9 inh	PDI turbidity
COc1cccc(-n2c(C)nc3ccccc3c2=O)c1	-	-	0	-	0
COc1cc2c(c(OC)c1)C(=O)OC(C)CCCC(=O)CCCCC2 (stereo not drawn)	0	0	0	0	0
N#CC1=C(N)Oc2c(c(=O)oc3ccccc23)C1c1cccnc1 (stereo not drawn)	-	-	0	-	0
O=C(O)CC1OCC=C2CN3CCC45C6=CC(=O)C(=O)C([N+](=O)[O-])=C6NC4C1C2CC35 (stereo not drawn)	-	-	-	-	75.0
CC(Cc1ccccc1Sc1ccccc1)N(C)C (stereo not drawn)	-	0	0	0	0
Cc1ccc(C(=O)C2CN3CCC2CC3)cc1 (stereo not drawn)	-	-	-	-	0
O=c1[nH]c(=O)n(Cc2ccco2)c(O)c1C=NC1CCN(Cc2ccccc2)CC1	0	0	0	48.2	0
CC(=NCCN(C)C)c1c(O)n(Cc2ccccc2)c(=O)[nH]c1=O	0	0	0	0	0
CN1CCN(CCOC2c3ccccc3CSc3ccc(Cl)cc32)CC1 (stereo not drawn)	-	-	0	-	31.9
O=C(O)CC1OCC=C2CN3CCC45c6ccccc6NC4C1C2CC35 (stereo not drawn)	0	0	0	0	0
COC1/C=C/C=C(\C)Cc2cc(O)c(Cl)c(c2)N(C)C(=O)CC(OC(=O)C(C)C)C2(C)OC2C(C)C2CC1(O)NC(=O)O2 (stereo not drawn)	0	0	0	0	63.3
O=C(NCC1=C(c2cccc3ccccc23)C[C@@H]2CC[C@H]1N2Cc1ccco1)c1ccc([N+](=O)[O-])cc1	0	0	0	25.0	0
CC(=NCc1cccnc1)c1c(O)n(-c2ccccc2C)c(=O)[nH]c1=O	27.2	0	-	0	0
CC(C)(O)/C=C/C(=O)C(C)(O)C1C(O)CC2(C)C3CC=C4C(C=C(O)C(=O)C4(C)C)C3(C)C(=O)CC12C (stereo not drawn)	-	0	46.4	0	0
Cc1nc2c(=O)n(C)c(=O)nc-2n(C)n1	-	-	-	-	189.0
CCC1(CCC(C)C)C(=O)NC(=S)NC1=O	0	0	0	0	0
CN(C)C1C(=O)C(C(N)=O)=C(O)C2(O)C(=O)C3=C(O)c4c(O)cccc4C(C)(O)C3C(O)C12 (stereo not drawn)	40.4	0	0	0	0
Cc1[nH]c2ccc(O)cc2c1CCN	0	0	0	31.9	0
CN1C(=O)C(=Cc2ccccc2OCc2ccc(Cl)cc2)C(=O)N(C)C1=O	112.2	0	0	0	0
N#CC1=C(N)Oc2c(c(=O)sc3ccccc23)C1c1ccncc1 (stereo not drawn)	15.8	0	0	0	0
CCC(=NCc1cccnc1)c1c(O)n(-c2ccccc2C)c(=O)[nH]c1=O	0	0	0	0	0
O=C(C(=O)N1CCOCC1)c1cn(Cc2ccccc2F)c2ccccc12	0	0	0	0	0
O=c1[nH]c(=O)n(Cc2ccco2)c(O)c1/C=N/N1CCCCCC1	0	0	0	0	0
COc1cccc(CC(=O)N(C)C2CCCN(Cc3ccccc3F)C2)c1 (stereo not drawn)	18.3	0	0	0	0
COC1C(O)C(C)OC(OC2C(Oc3cccc4c(O)c5c(=O)oc6ccc(C)c7c(=O)oc(c34)c5c67)OC(C)C(O)C2O)C1O (stereo not drawn)	0	0	0	0	0
